Data published in publication PMC4207547 (Journal of Medicinal Chemistry, 2014).
pIC50: −log10 of the molar value.

target: T1, CXCR2 (Homo sapiens, UniProt P25025); assay: CXCL1-stimulated Ca2+ flux in whole human neutrophils; type: cell-based; conditions: CXCL1-stimulated Ca2+ flux, hPMNs
T1 sequence (P25025 1-360): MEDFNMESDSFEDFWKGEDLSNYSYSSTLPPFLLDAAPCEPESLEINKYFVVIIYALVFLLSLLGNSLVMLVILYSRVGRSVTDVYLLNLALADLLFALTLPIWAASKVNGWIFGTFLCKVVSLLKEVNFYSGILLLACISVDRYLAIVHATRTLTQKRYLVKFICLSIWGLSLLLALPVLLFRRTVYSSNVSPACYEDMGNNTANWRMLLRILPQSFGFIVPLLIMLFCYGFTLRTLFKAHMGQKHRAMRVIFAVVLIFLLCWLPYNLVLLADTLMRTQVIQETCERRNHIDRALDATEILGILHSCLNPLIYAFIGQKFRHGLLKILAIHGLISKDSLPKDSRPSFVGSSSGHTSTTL
In short: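 Human neutrophils were isolated from blood by dextran sedimentation, Histopaque 1077 gradient and hypotonic RBC lysis (>95% pure, >98% viable). Cells were loaded with FLIPR Calcium 3 dye in HEPES-buffered Ca/Mg-free HBSS with compound or 1% DMSO for 30 min at 37 °C, then resuspended in HEPES-HBSS with Ca2+/Mg2+ and challenged with CXCL1.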

Compound	fold reduction in activity relative to 7	fold lower potency than 60 [fold]	fold improvement in potency relative to 2-carboxylate 51 [fold]
O=C(Nc1ccc(O)cc1)c1ccc(SCc2ccccc2B(O)O)nc1 [Compound 58, 2-((5-(4-Hydroxyphenylcarbamoyl)pyridin-2-ylthio)methyl)phenylboronic acid]	3 fold		
O=C(c1ccc(SCc2ccccc2B(O)O)nc1)N(Cc1ccncc1)c1ccc(F)cc1 [Compound 61, 2-((5-((4-Fluorophenyl)(pyridin-4-ylmethyl)carbamoyl)pyridin-2-ylthio)methyl)phenylboronic acid]		11	
O=C(Nc1ccncc1)c1ccc(SCc2ccccc2B(O)O)nc1 [Compound 57, 2-((5-(Pyridin-4-ylcarbamoyl)pyridin-2-ylthio)methyl)phenylboronic acid]	14 fold		
O=C(Nc1ccc(F)cc1)c1ccc(SCc2ccccc2-c2nn[nH]n2)nc1 [Compound 52, 6-(2-(2H-Tetrazol-5-yl)benzylthio)-N-(4-fluorophenyl)nicotinamide]			~10
COC(=O)c1ccccc1CSc1ccc(C(=O)Nc2ccc(F)cc2)cn1 [Compound 50, Methyl 2-((5-(4-Fluorophenylcarbamoyl)pyridin-2-ylthio)methyl)benzoate]			2
O=C(Nc1ccc(OC(F)(F)F)cc1)c1ccc(SCc2ccccc2B(O)O)nc1 [Compound 54, 2-((5-(4-(Trifluoromethoxy)phenylcarbamoyl)pyridin-2-ylthio)methyl)phenylboronic acid]	7 fold		
O=C(Nc1ccc(F)cn1)c1ccc(SCc2ccccc2B(O)O)nc1 [Compound 59, 2-((5-(5-Fluoropyridin-2-ylcarbamoyl)pyridin-2-ylthio)methyl)phenylboronic acid]	8 fold		
CC1(C)OB(c2ccccc2CSc2ccc(C(=O)Nc3ccc(F)cc3)cn2)OC1(C)C [Compound 53, N-(4-Fluorophenyl)-6-(2-(4,4,5,5-tetramethyl-1,3,2-dioxaborolan-2-yl)benzylthio)nicotinamide]	approximately 7 fold		

same assay, conditions: hPMNs; SAR discussion

Compound	activity against CXCL1-stimulated Ca2+ flux, in words
O=C(Nc1ccc(F)cc1)c1ccc(SC[N+](=O)[O-])nc1 [Compound 11, N-(4-Fluorophenyl)-6-(nitromethylthio)nicotinamide]	loss of activity
COC(=O)c1cccc(CSc2ccc(C(=O)Nc3ccc(F)cc3)cn2)c1 [Compound 48, Methyl 3-((5-(4-Fluorophenylcarbamoyl)pyridin-2-ylthio)methyl)benzoate]	inactive
O=C(O)c1ccc(NC(=O)c2ccc(SCc3ccccc3B(O)O)nc2)cc1 [Compound 55, 4-(6-(2-Boronobenzylthio)nicotinamido)benzoic acid]	abrogated all activity
CCOP(=O)(CSc1ccc(C(=O)Nc2ccc(F)cc2)cn1)OCC [Compound 12, Diethyl (5-(4-fluorophenylcarbamoyl)pyridin-2-ylthio)methylphosphonate]	loss of activity
O=C(Nc1ccc(F)cc1)c1ccc(Sc2ccccc2)nc1 [Compound 45, N-(4-Fluorophenyl)-6-(phenylthio)nicotinamide]	loss of activity
O=C(Nc1ccc(F)cc1)c1ccc(SCS(=O)(=O)c2ccccc2)nc1 [Compound 10, N-(4-Fluorophenyl)-6-(phenylsulfonylmethylthio)nicotinamide]	loss of activity
O=C(c1ccc(SCc2ccccc2B(O)O)nc1)N(CC1CCCCN1)c1ccc(F)cc1 (stereo not shown) [Compound 62, 2-((5-((4-Fluorophenyl)(piperidin-2-ylmethyl)carbamoyl)pyridin-2-ylthio)methyl)phenylboronic acid]	completely devoid of activity
O=C(O)CN(C(=O)c1ccc(SCc2ccccc2B(O)O)nc1)c1ccc(F)cc1 [Compound 63, 2-(6-(2-Boronobenzylthio)-N-(4-fluorophenyl)nicotinamido)acetic acid]	A similar finding
O=C(Nc1ccc(-c2nn[nH]n2)cc1)c1ccc(SCc2ccccc2B(O)O)nc1 [Compound 56, 2-((5-(4-(2H-Tetrazol-5-yl)phenylcarbamoyl)pyridin-2-ylthio)methyl)phenylboronic acid]	abrogated all activity
COC(=O)c1ccc(CSc2ccc(C(=O)Nc3ccc(F)cc3)cn2)cc1 [Compound 46, Methyl 4-((5-(4-Fluorophenylcarbamoyl)pyridin-2-ylthio)methyl)benzoate]	inactive
O=C(Nc1ccc(F)cc1)c1ccc(SC2CCOC2=O)nc1 (stereo not shown) [Compound 9, N-(4-Fluorophenyl)-6-(2-oxotetrahydrofuran-3-ylthio)nicotinamide]	loss of activity

same assay, conditions: inhibition of CXCL1-stimulated Ca2+ flux in whole hPMNs; mean ± standard error

Compound	pIC50
N-(4-Fluorophenyl)-6-(4-(5-methyl-1,2,4-oxadiazol-3-yl)benzylthio)nicotinamide [Compound 18]	< 5.30

same assay, conditions: read-out: inhibition of CXCL1-mediated intracellular Ca2+ release

Compound	inhibition at 5 µM [%]
O=C(Nc1ccc(F)cc1)c1ccc(SCC2CCCO2)nc1 (stereo not shown) [Compound 20, N-(4-Fluorophenyl)-6-((tetrahydrofuran-2-yl)methylthio)nicotinamide]	> 50
O=C(Nc1ccc(F)cc1)c1ccc(SCc2ccncc2)nc1 [Compound 15, N-(4-Fluorophenyl)-6-(pyridin-4-ylmethylthio)nicotinamide]	> 50
O=C(Nc1ccc(F)cc1)c1ccc(SCc2ccc(Cl)c(Cl)c2)nc1 [Compound 43, 6-(3,4-Dichlorobenzylthio)-N-(4-fluorophenyl)nicotinamide]	> 50
O=C(Nc1ccc(F)cc1)c1ccc(SCc2ccccc2)nc1 [Compound 30, 6-(Benzylthio)-N-(4-fluorophenyl)nicotinamide]	> 50
O=C(Nc1ccc(F)cc1)c1ccc(SCc2ccc([N+](=O)[O-])o2)nc1 [Compound 22, N-(4-Fluorophenyl)-6-((5-nitrofuran-2-yl)methylthio)nicotinamide]	> 50
O=C(Nc1ccc(F)cc1)c1ccc(SCC2CCCCO2)nc1 (stereo not shown) [Compound 13, N-(4-Fluorophenyl)-6-((tetrahydro-2H-pyran-2-yl)methylthio)nicotinamide]	> 50
O=C(Nc1ccc(F)cc1)c1ccc(SCC2CCOCC2)nc1 [Compound 17, N-(4-Fluorophenyl)-6-((tetrahydro-2H-pyran-4-yl)methylthio)nicotinamide]	> 50

system: CXCR1; assay: not given; conditions: cited from earlier work

Compound	effect on CXCL8 binding to CXCR1, in words
CC(C)Cc1ccc([C@@H](C)C(=O)NS(C)(=O)=O)cc1 [reparixin, Reparixin]	no effect
